Assay outcomes deposited in PubChem by several laboratories.
The list is not random: actives were taken first. Their share in the collection is about 3.6%.
HCV NS3 hel inh: inhibitors of HCV NS3 helicase, primary screen, biochemical, Cy5 molecular beacon fluorescence. Hepatitis C virus NS3 helicase. NS3 helicase DNA unwinding. inhibition, % at 10.9 µM. 290,000 tested, 0.56% active. AID 1800, 2009;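 active = inhibition above the mean of all tested compounds plus 3 SD, set per campaign, cut at about 35% in these data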;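 note: 0% = DMSO wells and 100% = thioflavine S control wells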
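Test system: hepatitis C virus NS3 helicase domain fragment enzyme. Also added: annealed dual-labelled DNA beacon duplex, ATP-started. Timing: 60 min unwinding reaction at 25 °C after ATP addition. Technique: Cy5 fluorescence. Measure: % inhibition of unwinding.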
FGF22 binding: binders of human FGF22 protein, primary screen, FGF22 synaptogenesis inhibitor project, biophysical, thermal shift, single point; Fibroblast growth factor 22 (Homo sapiens), Q9HCT0; recombinant FGF22 thermal shift, SYPRO orange fluorescence; percent of sucrose octasulfate shift, DMSO zero; activity (Tm shift, normalised), % at 9.99 µM; 340,000 tested, 1.5% active; AID 651658, 2012;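 active = mean Tm shift, scaled 0 neutral to 100 positive control, at about 1.3% or above, every replicate too, limit read from the data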
Target sequence (Q9HCT0 whole entry, looked up): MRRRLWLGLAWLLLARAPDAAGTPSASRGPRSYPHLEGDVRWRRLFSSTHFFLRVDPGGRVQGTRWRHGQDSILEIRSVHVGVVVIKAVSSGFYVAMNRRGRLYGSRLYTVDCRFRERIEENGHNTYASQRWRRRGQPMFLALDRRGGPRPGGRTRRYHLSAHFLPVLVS
EBNA-1 inhibitor: EBNA-1 DNA-binding inhibitors, primary screen, biochemical, fluorescence polarization | inhibition, % at 14.8 µM | 300,000 tested, 0.34% active | AID 1950, 2009; in the data active = inhibition above about 28%
FID counter: compounds displacing fluorescent DNA intercalator, primary screen, artefact control for HCV NS3 helicase inhibitor project, biochemical, FID fluorescence | DNA fluorescent intercalator displacement | inhibition, % at 7.9 µM | 290,000 tested, 0.17% active; in the data active = inhibition above about 37%;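 note: 0% = vehicle and 100% = reference compound; higher means more ethidium bromide displaced from hairpin DNA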
NR3A LBD binder: binders of NR3A ligand-binding domain, primary screen, biophysical, differential scanning fluorimetry, uHTS. 340,000 tested, 2.5% active. AID 1259313, 2017. Tm shift relative to glycine control, % at 25 µM. NR3A LBD differential scanning fluorimetry, Tm shift; 0% = protein alone, 100% = glycine-bound protein;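 active = melting temperature shift of at least 10% of the positive control shift, at one fixed dose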
ZTA counter: blocks Epstein-Barr virus ZTA, an EBNA-1 counter-screen; P03206; ZTA-DNA binding, fluorescence polarization; inhibition, % at 11 µM; 320,000 tested, 0.15% active; AID 2234; in the data active = inhibition above about 33%
Target sequence (P03206 whole entry, looked up): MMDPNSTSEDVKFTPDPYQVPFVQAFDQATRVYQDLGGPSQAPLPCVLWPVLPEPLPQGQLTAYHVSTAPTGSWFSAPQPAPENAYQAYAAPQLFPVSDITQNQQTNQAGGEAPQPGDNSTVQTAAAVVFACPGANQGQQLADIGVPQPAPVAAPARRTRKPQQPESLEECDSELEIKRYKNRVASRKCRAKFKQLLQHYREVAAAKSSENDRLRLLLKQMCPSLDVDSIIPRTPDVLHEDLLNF
Numbers without * were called inactive; · = no result given.

SMILES | HCV NS3 hel inh | FGF22 binding | EBNA-1 inhibitor | FID counter | NR3A LBD binder | ZTA counter
COC(=O)C1C2OC(C(Br)C2Br)C1C(=O)OC (stereo not given) | · | 44* | · | · | · | ·
O=C(Cc1ccccc1)Nc1scc(-c2ccccc2)c1C(=O)N1CCOCC1 | 8 | · | 3 | -25 | 0 | -2
O=C(O)c1ccccc1NS(=O)(=O)c1ccc(NN=Cc2ccccc2F)c([N+](=O)[O-])c1 | · | 0 | · | · | 10* | ·
COC(=O)NC(=S)Nc1ccc(Oc2ccc(Cl)cc2Cl)c(Cl)c1 | -6 | · | -5 | -1 | 16* | -10
Cn1c(NCC(O)CO)nc2c1c(=O)n(Cc1ccc(Cl)c(Cl)c1)c(=O)n2C (stereo not given) | -9 | · | -5 | -7 | 17* | -16
Cc1cc(=O)nc2c3ccccc3n(CC(=O)NC(C)c3ccc4c(c3)OCCO4)n12 (stereo not given) | 7 | 0 | -16 | -21 | 13* | -9
Cc1cc(C)n2nc(C(=O)OCC(=O)c3c[nH]c4ccccc34)nc2n1 | 10 | 44* | -1 | -1 | -2 | -8
CCOc1ncccc1C(=O)OCc1cc(=O)oc2c(C)c(C)ccc12 | 7 | · | · | -20 | -2 | ·
COc1cc(C(=O)N2C[C@H]3CC[C@H]2C3)ccc1OC1CCN(C(C)=O)CC1 | 3 | 0 | -2 | -18 | 13* | 1
O=C(NCC[C@@H]1CC[C@@H](NC(=O)c2ccc3c(c2)OCO3)[C@H](CO)O1)Nc1ccc(Cl)cc1 | · | 0 | · | · | · | ·
CO[C@H]1CN(C)C(=O)c2ccc(NC(=O)Nc3ccccc3F)cc2OC[C@H](C)N(C(C)=O)C[C@H]1C | · | 0 | · | · | · | ·
COc1ccc2nc3sc(C(=O)N4CCN(C)CC4)cc3cc2c1 | 9 | · | 2 | 5 | -5 | -17
COc1ccc(C)cc1NC(=O)c1cccc(C(=O)Nc2cc(C)ccc2OC)c1 | -6 | 0 | -5 | -29 | -10 | 10
Cc1ccc(NC2=Nc3ccccc3N3C2=Nc2c(c(C)nn2-c2ccccc2)C3c2ccc(O)c(O)c2)cc1 (stereo not given) | 29 | · | · | -14 | 15* | ·
CCn1c(=Nc2ccc(N3CCOCC3)cc2)ccc2ccccc21 | 26 | · | -5 | 17 | 14* | -2
O=C(C[C@H]1C[C@@H]2c3cc(NS(=O)(=O)c4ccc(F)cc4)ccc3O[C@@H]2[C@H](CO)O1)NCc1cc(F)ccc1F | · | 0 | · | · | · | ·
COc1cccc(-c2ccc3n(c2=O)C[C@@H]2[C@@H](CO)[C@H](C(=O)NCC4CC4)N(C)[C@H]32)c1 | · | 0 | · | · | · | ·
C[C@H]1CN([C@@H](C)CO)C(=O)c2cc(NC(=O)C3CCCCC3)ccc2O[C@@H]1CN(C)S(=O)(=O)c1cn(C)cn1 | · | 0 | · | · | · | ·
O=C(CN(c1ccccc1)S(=O)(=O)c1ccccc1)N/N=C/c1ccc(OC2CSC2)cc1 | 0 | · | 55* | -2 | · | 4
C[C@@H]1CN([C@H](C)CO)C(=O)c2cc(C#CC(C)(C)O)cnc2O[C@@H]1CN(C)Cc1cncnc1 | · | 0 | · | · | · | ·
C(=NN=C1c2ccccc2-c2ccccc21)c1c[nH]c2ccccc12 | · | 0 | · | · | 17* | ·
COc1ccc(C(=O)Oc2ccc(/C=N/NC(=O)c3ccccc3OC)cc2[N+](=O)[O-])cc1 | 3 | · | 10 | -3 | 1 | -21
CSc1cccc(NC(=S)Nc2ccc(F)cc2)c1 | 11 | 0 | -3 | -9 | 14* | 0
O=C(/C=C/c1c[nH]c2ccccc12)c1ccccc1 | 1 | · | -1 | 0 | 24* | -13
O=C(O)COc1ccccc1/C=N/NC(=O)c1cc(-c2ccc(F)cc2)nc2ccccc12 | -11 | 1.5* | 7 | -20 | -2 | 6
SMILES | HCV NS3 hel inh | FGF22 binding | EBNA-1 inhibitor | FID counter | NR3A LBD binder | ZTA counter
O=C1/C(=C/c2ccc(O)c([N+](=O)[O-])c2)SC(=S)N1Cc1ccccc1 | 14 | 0 | 3 | 0 | 498* | -10
COc1ccc(C(=O)NNC(=O)c2ccccn2)cc1 | 10 | 44* | -3 | -1 | -1 | 10
O=C(Nc1c2c(nc3ccccc13)CCCC2)c1ccccc1F | -3 | 0 | 3 | -7 | 2 | -5
Cc1ccc(S(=O)(=O)N(C)C[C@@H]2Oc3ccc(NC(=O)CCC(F)(F)F)cc3CC(=O)N([C@H](C)CO)C[C@@H]2C)cc1 | · | 0 | · | · | · | ·
CC(=O)c1c(O)cc(C(C)C)n(-c2ccccc2)c1=O | 1 | · | 7 | -5 | 12* | 14
C#CCOCCOCCOCCNc1nc(N2CCN(C(=O)[C@H](CCCCN)n3cc([C@@H](N)C(C)CC)nn3)CC2)nc(N2CCN(C(=O)[C@H](Cc3ccc(O)cc3)n3cc([C@@H](N)CC(C)C)nn3)CC2)n1 (stereo not given in full) | -68 | 1 | -8 | 49* | 2 | -2
O=C(O)c1ccccc1NC(=O)c1cc(-c2ccccc2)nc2ccccc12 | -16 | 3.9* | 17 | 9 | 0 | 23
COc1cc(/C=N/NC(=O)c2ccc(=O)[nH]n2)ccc1O | -11 | · | 8 | -3 | -3 | 3
COc1cc(C(Nc2ccccn2)c2c(NC(=O)c3ccco3)sc(C)c2C)cc(OC)c1OC (stereo not given) | 3 | 44* | -6 | -8 | -2 | -8
Cc1ccc(NC(=O)C2CCCN2C(=O)NC2CCCCC2)cc1C (stereo not given) | 8 | 0 | 1 | -3 | -1 | 3
COCC(=O)NC[C@@H]1[C@@H](c2ccccc2)[C@@H](CO)N1C(C)=O | · | -1 | · | · | · | ·
C[C@H]1CN([C@@H](C)CO)C(=O)c2cccc(NC(=O)C3CCCCC3)c2O[C@H]1CN(C)C(=O)Nc1ccccc1 | · | 0 | · | · | · | ·
O=C(Nc1cccc(F)c1)N1C[C@H]2[C@@H](c3ccccc31)[C@@H](CO)N2C(=O)c1cccnc1 | · | 1 | · | · | · | ·
C[C@@H]1CN([C@@H](C)CO)C(=O)c2cccc(NC(=O)C3CC3)c2O[C@@H]1CN(C)C(=O)NC1CCCCC1 | · | 0 | · | · | · | ·
O=C(Nc1c2c(nn1-c1ccccc1)CS(=O)C2)c1ccco1 (stereo not given) | 27 | 0 | -11 | -12 | 17* | -2
CN1CCN(/N=C/c2ccc(-c3ccccc3)cc2)CC1 | -8 | 0 | 1 | 2 | -1 | 9
O=C(c1cc(COc2ccc(F)cc2Cl)on1)N1CCCCCC1 | -5 | 0 | 8 | -38 | 15* | -2
Cc1cccc(N2CCN(C(=O)NC3CCCCC3)CC2C)c1 (stereo not given) | -3 | 0 | · | -41 | 1 | ·
CCn1ncc(/C=N\NC(=O)c2ccc3c(c2)c(C)c(C)n3Cc2ccccc2)c1C | 5 | · | -9 | -16 | -5 | 10
N#C/C(=C(/O)COC(=O)c1cccnc1Cl)c1nc2ccccc2[nH]1 | 11 | 44* | 5 | 0 | -10 | 15
